In ChEMBL document CHEMBL2176917, “Effect of the prosthetic group on the pharmacologic properties of 18F-labeled rhodamine B, a potential myocardial perfusion agent for positron emission tomography (PET)” (J Med Chem, 2012):

Columns and labels:
Nucleic Acid [1] = assay: Ratio of drug level in heart to liver in Wistar rat after 60 mins; format: ADME, tissue-based; conditions: in vivo, 1 h
[2] = Ratio of drug level in heart to blood in Sprague-Dawley rat after 60 mins; format: ADME; conditions: heart and blood (heart-to-blood ratio)
Nucleic Acid [3] = assay: Ratio of drug level in heart to liver in Sprague-Dawley rat after 60 mins; format: ADME, tissue-based; conditions: in vivo, 1 h
[4] = Ratio of drug level in heart to blood in Sprague-Dawley rat after 5 mins; format: ADME; conditions: heart and blood (heart-to-blood ratio)
Muscle tissue = assay: Biodistribution in rat muscle at 1.1 to 2.2, iv after 60 mins; format: ADME, organism-based; conditions: in vivo, 1 h
Summary of the method: (§1)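 Five rats per tracer received 1.1–2.2 MBq (30–60 µCi) of the 18F-labeled rhodamine ester in 100 µL 10% EtOH/saline through the tail vein after 0.2 µm filtration. They were killed by CO2 asphyxia at 60 min p.i. Excised tissues were weighed and counted for 18F. %ID/g was calculated against an injectate standard. Heart-to-blood ratios were derived from these values.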

Liver [5] = assay: Drug uptake in rat liver at 3.7 to 5.6 MBq after 5 mins by PET analysis; format: ADME, tissue-based; conditions: in vivo
Summary of the method: (§2)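 Each group of at least five rats was injected with 100 µL of filtered tracer (3.7–5.6 MBq, 100–150 µCi) in 10% EtOH/saline under isoflurane anesthesia (2–4% in air). MicroPET acquisition began as soon as possible after injection and ran 60 min in list mode. Images were reconstructed by 2D OSEM as one 60 min image or six 10 min frames. Time-activity curves for organs were expressed as kBq/cm3.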

[6] = Drug uptake in rat myocardium at 3.7 to 5.6 MBq after 60 mins by PET analysis; format: ADME, tissue-based; conditions: in vivo, 1 h; summary of the method: as §2
[7] = Metabolic stability of the compound in human serum at 3.7 to 5.6 MBq after 120 mins; format: ADME, cell-free; conditions: read-out: Stability
Summary of the method: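 Tracer (3.7–5.6 MBq) in 20 µL 10% EtOH/PBS was added to 200 µL of mouse, rat or human serum, or to PBS, prewarmed to 37°C, then shaken and incubated at 37°C. At 15, 30, 60 and 120 min, aliquots were quenched with cold ethanol and kept on ice. Samples were filtered (30 kD cutoff, 4°C), diluted with water and analysed by radio-HPLC for intact tracer.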

Liver [8] = assay: Drug uptake in rat liver at 3.7 to 5.6 MBq after 60 mins by PET analysis; format: ADME, tissue-based; conditions: in vivo, 1 h; summary of the method: as §2
Kidney = assay: Drug excretion in rat kidney at 3.7 to 5.6 MBq after 60 mins by PET analysis; format: ADME, tissue-based; conditions: in vivo, 1 h; summary of the method: as §2
[9] = Ratio of drug level in heart to blood in rat at 1.1 to 2.2, iv after 60 mins; format: ADME, organism-based; conditions: heart and blood (heart-to-blood ratio); summary of the method: as §1
Blood = assay: Biodistribution in rat blood at 1.1 to 2.2, iv after 60 mins; format: ADME, organism-based; conditions: in vivo, 1 h; summary of the method: as §1
Liver [10] = assay: Biodistribution in rat liver at 1.1 to 2.2, iv after 60 mins; format: ADME, organism-based; conditions: in vivo, 1 h; summary of the method: as §1
[11] = Drug excretion in rat gut at 3.7 to 5.6 MBq after 60 mins by PET analysis; format: ADME, tissue-based; conditions: in vivo, 1 h; summary of the method: as §2
Rattus norvegicus = assay: Biodistribution in rat gut at 1.1 to 2.2, iv after 60 mins; format: ADME, organism-based; conditions: in vivo, 1 h; summary of the method: as §1
Heart = assay: Drug uptake in rat heart at 3.7 to 5.6 MBq after 5 mins by PET analysis; format: ADME, tissue-based; conditions: in vivo; summary of the method: as §2
Gall bladder (mouse) = assay: Drug uptake in mouse gall bladder at 3.7 to 5.6 MBq after 60 mins by PET analysis; conditions: in vivo, 1 h
Intestine (mouse) = assay: Drug uptake in mouse intestine at 3.7 to 5.6 MBq after 60 mins by PET analysis; conditions: in vivo, 1 h
Spleen (mouse) = assay: Drug uptake in mouse spleen at 3.7 to 5.6 MBq after 60 mins by PET analysis; conditions: in vivo, 1 h
Kidney (mouse) = assay: Drug uptake in mouse kidney at 3.7 to 5.6 MBq after 60 mins by PET analysis; conditions: in vivo, 1 h
[12] = Metabolic stability of the compound in mouse serum at 3.7 to 5.6 MBq after 120 mins; format: ADME, cell-free; conditions: read-out: Stability
Summary of the method: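 Radiotracer (3.7–5.6 MBq) in 10% EtOH/PBS was added to serum pre-equilibrated at 37°C, shaken and incubated at 37°C. Aliquots were taken at 15, 30, 60 and 120 min and quenched with cold absolute EtOH. They were held on ice for 5 min, passed through a 30 kD cutoff filter at 4°C, and the water-diluted filtrate was analysed by radio-HPLC for intact tracer. A PBS incubation ran in parallel.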

Liver [13] = assay: Drug uptake in rat liver at 3.7 to 5.6 MBq after 30 mins by PET analysis; format: ADME, tissue-based; conditions: in vivo, 0.5 h; summary of the method: as §2
Nucleic Acid [14] = assay: Ratio of drug level in heart to bone in rat at 1.1 to 2.2, iv after 60 mins; format: ADME, organism-based; conditions: in vivo, 1 h
Summary of the method: (§3)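 Five rats per compound each received 1.1–2.2 MBq of tracer in 10% EtOH/saline by tail vein. They were killed by CO2 at 60 min p.i., and selected tissues were excised, weighed and counted for 18F. %ID/g was calculated against a standard prepared from the injectate. Unpaired two-tailed t test.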

Nucleic Acid [15] = assay: Ratio of drug level in heart to liver in rat at 1.1 to 2.2, iv after 60 mins; format: ADME, organism-based; conditions: in vivo, 1 h; summary of the method: as §3
Nucleic Acid [16] = assay: Ratio of drug level in heart to lung in rat at 1.1 to 2.2, iv after 60 mins; format: ADME, organism-based; conditions: in vivo, 1 h; summary of the method: as §3

| SMILES | Kp at 1 h [2] | Ratio (Nucleic Acid [3]) | Drug uptake (Muscle tissue) [% ID/g] | Drug uptake (Liver [5]) [kBq/cm3] | Drug uptake [6] | remaining at 2 h [7] [%] | Drug uptake (Liver [8]) | Drug excretion (Kidney) | Kp at 1 h [9] | Drug uptake (Blood) [% ID/g] | Drug uptake (Liver [10]) [% ID/g] | Drug excretion [11] | Drug uptake (Rattus norvegicus) [% ID/g] | Drug uptake (Heart) [kBq/cm3] | Drug uptake (Gall bladder (mouse)) | Drug uptake (Intestine (mouse)) | Drug uptake (Spleen (mouse)) | Drug uptake (Kidney (mouse)) | remaining at 2 h [12] [%] | further results |
| --- | --- | --- | --- | --- | --- | --- | --- | --- | --- | --- | --- | --- | --- | --- | --- | --- | --- | --- | --- | --- |
| CC(C)(C)n1ncc(OCc2ccc(COCC[18F])cc2)c(Cl)c1=O [FLURPIRIDAZ F 18] | 13.7 | 3.7 |  |  |  |  |  |  |  |  |  |  |  |  |  |  |  |  |  | Ratio (Nucleic Acid [1]): 5.4 |
| [18F]c1ccc([P+](c2ccccc2)(c2ccccc2)c2ccccc2)cc1 [BFPET F-18] | 75 | 9.2 |  |  |  |  |  |  |  |  |  |  |  |  |  |  |  |  |  | Kp at 5 min [4]: 11 |
| CCN(CC)c1ccc2c(-c3ccccc3C(=O)OCCC[18F])c3ccc(=[N+](CC)CC)cc-3oc2c1.Cc1ccc(S(=O)(=O)[O-])cc1 |  |  | 0.3 | 65 | Active | 99 | Active | Active | 26.4 | 0.05 | 0.55 | Active | 2.53 | 66 |  |  |  |  |  |  |
| CCN(CC)c1ccc2c(-c3ccccc3C(=O)OCCOCCOCC[18F])c3ccc(=[N+](CC)CC)cc-3oc2c1.Cc1ccc(S(=O)(=O)[O-])cc1 |  |  | 0.32 | 15 | Active |  | Active | Active | 5.4 | 0.19 | 0.25 | Active | 0.44 | 16 | Active | Active | Active | Active |  |  |
| CCN(CC)c1ccc2c(-c3ccccc3C(=O)OCCOCC[18F])c3ccc(=[N+](CC)CC)cc-3oc2c1.Cc1ccc(S(=O)(=O)[O-])cc1 |  |  | 0.54 | 59 | Active | 97.1 | Active | Active | 10 | 0.25 | 0.49 | Active | 1.69 | 69 | Active | Active | Active | Active | 97.1 | Drug uptake (Liver [13]): Active |
| CCN(CC)c1ccc2c(-c3ccccc3C(=O)OCC[18F])c3ccc(=[N+](CC)CC)cc-3oc2c1.Cc1ccc(S(=O)(=O)[O-])cc1 |  |  | 0.16 |  |  |  | Active |  | 25.8 | 0.08 | 0.89 |  | 2.4 |  |  |  |  |  | 25 | Ratio (Nucleic Acid [14]): 4.6; Ratio (Nucleic Acid [15]): 2.3; Ratio (Nucleic Acid [16]): 1.6 |
